≈ marks a conversion by molar mass, not a printed value. A value given as a limit tells only on which side of the number the result lay.

Series [1] concerns Mus musculus. The experiment in a line: Ability to prevent NMDA-induced hyperlocomotion in the mouse following iv administration of 30 mg/kg dose; 10/10. The class given is functional.
The species entered for a further series is Rattus norvegicus. The experiment in a line: Inhibition of NMDA-induced depolarizations in rat cortical wedges. The class given is functional.
Series [2] has as its system Mus musculus. Briefly: Ability to prevent NMDA-induced hyperlocomotion in the mouse following iv administration of 10 mg/kg dose; 5/10. Type of series: functional.
Another series deals with Glutamate NMDA receptor. Briefly: Binding affinity at glycine binding site of NMDA receptor in rat cortical membranes by [3H]L-689,560 displacement. Type of series: cell membranes, Membrane.
The nature of series [3]: Solubility in 0.1 M aqueous D-arginine at pH 9.
In series [4] the test system is Mus musculus. The experiment in a line: Ability to prevent NMDA-induced hyperlocomotion in the mouse following iv administration of 20 mg/kg dose; 0/9. The class given is functional.
The subject of series [5] is Mus musculus. The experiment in a line: Ability to prevent NMDA-induced hyperlocomotion in the mouse following iv administration of 20 mg/kg dose; 0/6. Type of series: functional.
Series [6] is described as follows: Solubility in 0.1 m aqueous D-arginine at pH 9. The class given is physicochemical.
Series [7] is described as follows: Solubility in water at pH 4-5. Type of series: physicochemical.
Series [8] has as its system Mus musculus. Briefly: Ability to prevent NMDA-induced hyperlocomotion in the mouse following iv administration of 20 mg/kg dose; 1/9. Type of series: functional.
In series [9] the test system is Mus musculus. Briefly: Ability to prevent NMDA-induced hyperlocomotion in the mouse following iv administration of 20 mg/kg dose; 6/9. The class given is functional. In short, it runs like this: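 CD1 mice (25-30 g) received NMDA 300 mg/kg sc. Test compound was given iv via a tail vein 15 min before NMDA, dissolved in buffered saline (pH 7-9) or 0.1 M aqueous D-arginine; saline-dosed controls; usually 9-10 mice per dose. Time to onset and duration of hyperlocomotion recorded up to 15 min. Score = number of animals reaching 15 min post-NMDA.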

Series [10] deals with Mus musculus. The experiment in a line: Ability to prevent NMDA-induced hyperlocomotion in the mouse following iv administration of 30 mg/kg dose; 5/9. Type of series: functional.
Series [11] deals with Mus musculus. Briefly: Ability to prevent NMDA-induced hyperlocomotion in the mouse following iv administration of 3 mg/kg dose; 0/9. Type of series: functional.
Series [12] deals with Mus musculus. Briefly: Ability to prevent NMDA-induced hyperlocomotion in the mouse following iv administration of 10 mg/kg dose; 2/9. The class given is functional.
For series [13], the system named is Mus musculus. The experiment in a line: Ability to prevent NMDA-induced hyperlocomotion in the mouse following iv administration of 15 mg/kg dose; 3/10. The class given is functional.
Series [14] has as its system Mus musculus. The experiment in a line: Ability to prevent NMDA-induced hyperlocomotion in the mouse following iv administration of 3 mg/kg dose; 3/10. Type of series: functional.

The EC50 is the concentration that produces a half-maximal response. The low end stands for greater potency, the high end for weaker potency. Usually IC50 stands for the concentration that gives 50% inhibition. Low values mean higher potency, high ones lower potency. On to `C[C@@H]1CN(O)C(=O)[C@@H]1N`, for which the results for the “No. protected/ No.dosed” value in the series on Mus musculus [1] and with Mus musculus [2] were 10 and 5, respectively. Also, the EC50 in the series listed under Rattus norvegicus came to 16000 nM. On Glutamate NMDA receptor, this molecule had an IC50 of 1200 nM.

On to `Cc1ncnn1Cc1c(Cl)c(Cl)cc2nc(O)c(O)nc12`, for which, at Glutamate NMDA receptor, the IC50 was 190 nM.

Usually solubility stands for the concentration that dissolves in the medium under given conditions. On to `Oc1nc2cc(Cl)c(Cl)c(Cn3cccn3)c2nc1O`, for which, in series [3], the solubility is < 10 µg/mL. The same molecule yielded an IC50 at Glutamate NMDA receptor of 5 nM.

As for `CCC(c1c(Cl)c(Cl)cc2nc(O)c(O)nc12)n1ccnc1` (stereo unspecified), the “No. protected/ No.dosed” value in the series on Mus musculus [4] was determined as 0. Also, in the series filed under Rattus norvegicus, the EC50 was 90 nM. The same molecule yielded an IC50 at Glutamate NMDA receptor of 3.1 nM.

On to `CCC(c1c(Cl)c(Cl)cc2nc(O)c(O)nc12)n1ccnn1` (stereo unspecified), for which, in the series on Mus musculus [5], the “No. protected/ No.dosed” value worked out at 0. In series [6], the solubility was < 1000 µg/mL. This molecule came in with an EC50 in the series listed under Rattus norvegicus of 290 nM. In addition, the concentration for half-maximal inhibition (IC50) on Glutamate NMDA receptor stood at 0.75 nM.

For the molecule `CN1CCN(Cc2cn(Cc3c(Cl)c(Cl)cc4nc(O)c(O)nc34)nn2)CC1`, in series [7], the solubility was > 10000 µg/mL. For the same molecule, in the series filed under Rattus norvegicus, it took 88 nM to reach a half-maximal effect (EC50). The IC50 on Glutamate NMDA receptor came to 7.6 nM. In the series on Mus musculus [8], the “No. protected/ No.dosed” value was 1.

Regarding `Oc1nc2cc(Cl)c(Cl)c(Cn3ccnc3)c2nc1O`, the midpoint of the response in the series filed under Rattus norvegicus, the EC50, lay at 1300 nM. Also, on Glutamate NMDA receptor, the half-maximal inhibitory concentration (IC50) came out at 23 nM.

The molecule `Cc1nccn1Cc1c(Cl)c(Cl)cc2nc(O)c(O)nc12` showed an IC50 on Glutamate NMDA receptor of 109 nM.

Regarding `CCC(c1c(Cl)c(Cl)cc2nc(O)c(O)nc12)n1cnnc1` (stereo unspecified), the “No. protected/ No.dosed” value amounted to 6 in the series on Mus musculus [9], 5 in the series on Mus musculus [10], 0 in the series on Mus musculus [11] and 2 in the series with Mus musculus [12]. In [6], the solubility is > 5000 µg/mL. The same molecule had a concentration for a half-maximal effect (EC50) in the series filed under Rattus norvegicus of 90 nM. The same molecule displayed an IC50 at Glutamate NMDA receptor of 2.6 nM.

The molecule `Oc1nc2cc(Cl)c(Cl)c(Cn3cnnc3)c2nc1O` yielded an EC50 in the series filed under Rattus norvegicus of 1090 nM. The IC50 at Glutamate NMDA receptor was 81 nM.

In the series listed under Rattus norvegicus, `Cc1ncn(Cc2c(Cl)c(Cl)cc3nc(O)c(O)nc23)n1` came in with an EC50 of 640 nM. The IC50 at Glutamate NMDA receptor is 24 nM.

The molecule `Cn1nnc(Cc2c(Cl)c(Cl)cc3nc(O)c(O)nc23)n1` yielded an IC50 at Glutamate NMDA receptor of 78 nM.

As for `Oc1nc2cc(Cl)c(Cl)c(Cc3ccccn3)c2nc1O`, the solubility in [7] is < 1000 µg/mL. The molecule also had an EC50 in the series listed under Rattus norvegicus of 4100 nM. The IC50 on Glutamate NMDA receptor worked out at 30 nM.

`Oc1nc2cc(Cl)c(Cl)c(Cn3ccnn3)c2nc1O` gave an EC50 in the series filed under Rattus norvegicus of 350 nM. In addition, at Glutamate NMDA receptor, the IC50 is 1 nM.

`Oc1nc2cc(Cl)c(Cl)c(Cn3cncn3)c2nc1O`: the solubility in series [3] is < 10 µg/mL. Also, the 50% inhibitory concentration (IC50) at Glutamate NMDA receptor was determined as 25 nM.

Turning to `CCN(CC)Cc1cn(Cc2c(Cl)c(Cl)cc3nc(O)c(O)nc23)nn1`, the “No. protected/ No.dosed” value in the series with Mus musculus [4] was determined as 0. This molecule gave a half-maximal effective concentration (EC50) in the series listed under Rattus norvegicus of 150 nM. At Glutamate NMDA receptor, this molecule registered a 50% inhibitory concentration (IC50) of 6 nM.

Regarding `CCCn1cnc(Cc2c(Cl)c(Cl)cc3nc(O)c(O)nc23)c1`, in the series on Mus musculus [9], the “No. protected/ No.dosed” value is listed as 6. The solubility in series [7] was > 10000 µg/mL. In the series filed under Rattus norvegicus, this molecule had an EC50 of 350 nM. For the same molecule, on Glutamate NMDA receptor, the half-maximal inhibitory concentration (IC50) worked out at 4.4 nM.

As to `CCC(c1c(Cl)c(Cl)cc2nc(O)c(O)nc12)n1cncn1` (stereo unspecified), in series [6], the solubility was ~1000 µg/mL (≈ 2940 µM). The molecule also returned an EC50 in the series filed under Rattus norvegicus of 420 nM. The molecule also registered an IC50 on Glutamate NMDA receptor of 4 nM.

Molecule `Oc1nc2cc(Cl)c(Cl)cc2nc1O` [2,3-DIHYDROXY-6,7-DICHLOROQUINOXALINE] showed a concentration for half-maximal inhibition (IC50) on Glutamate NMDA receptor of 2000 nM.

For `O=c1[nH]c2cc(Cl)c(Cl)c([N+](=O)[O-])c2[nH]c1=O` [LICOSTINEL], the “No. protected/ No.dosed” value worked out at 3 in the series with Mus musculus [13], 5 with Mus musculus [2] and 3 in the series on Mus musculus [14]. The half-maximal effective concentration (EC50) in the series filed under Rattus norvegicus amounted to 1100 nM. On Glutamate NMDA receptor, the half-maximal inhibitory concentration (IC50) stood at 1.4 nM.
